Laboratory results from ChEMBL document CHEMBL1687750, “Nonclinical pharmacokinetics of oseltamivir and oseltamivir carboxylate in the central nervous system” (Antimicrob Agents Chemother, 2009).
Values belong to the compound of their own block, whether it stands above or below them.

Experiments:
[1] = target: ATP-dependent translocase ABCB1 (Homo sapiens, UniProt P08183); test: Inhibition of human MDR1-mediated digoxin permeability expressed in pig LLC-PK1 cells; type: cell-based
Method in brief: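 P-gp-transfected LLC-PK1 monolayers were used, with labeled digoxin (10 nM) as substrate and unlabeled oseltamivir (0.1–10 mM) added to both donor and receiver sides. Transport was bidirectional at 37°C under 5% CO2, with the acceptor side sampled up to 3 h and counted by scintillation. Three inserts were used per condition, and IC50 was derived from inhibition of digoxin transport.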

[2] = Prodrug conversion in 42 days old female rat liver S9 fractions assessed as paranitrophenol generation rate assessed per mg of protein per min; type: ADME, subcellular, S9 fraction
Method in brief: (§1)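 Control esterase activity was measured by incubating 100 µM p-nitrophenyl acetate (final) with 0.05 mg rat brain or liver S9 protein in 1.5 ml Tris-HCl pH 7.4 for 1 min at 37°C. Reactions were quenched with acetonitrile, and product was quantified by HPLC-UV against external standards. The no-protein blank rate was subtracted, and rate was expressed per mg protein per min.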

[3] = Prodrug conversion assessed as oseltamivir carboxylate level in presence of Sf9 cell culture supernatant expressing human recombinant HCE2 after 30 mins; type: ADME; conditions: sf9, 0.5 h
Method in brief: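 Culture supernatants from baculovirus-infected Sf9 cells (day 5–7; 1.0 mg/ml protein) were incubated in triplicate with 10 µM 14C-oseltamivir in 100 mM Tris-HCl at 37°C for 30 min. Reactions were quenched with TCA-acetonitrile, then analyzed by HPLC with fraction scintillation counting. Conversion was calculated as OC radioactivity over total radioactivity, corrected for no-enzyme hydrolysis. Wild-type virus and liver S9 served as controls.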

[4] = Prodrug conversion in human liver S9 fractions assessed as paranitrophenol generation rate assessed per mg of protein per min; type: ADME, subcellular, S9 fraction
[5] = Prodrug conversion in commercial liver S9 fractions assessed as paranitrophenol generation rate assessed per mg of protein per min; type: ADME, subcellular, Liver S9 fraction
[6] = Prodrug conversion in 42 days old female rat brain S9 fractions assessed as oseltamivir carboxylate generation rate assessed per mg of protein per min; type: ADME, tissue-based
Method in brief: (§2)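 Rat brain or liver S9 (9,000 × g supernatant; 1.0 mg protein) was incubated in triplicate with 10 µM 14C-oseltamivir (final) in 100 mM Tris-HCl pH 7.4 for 30 min at 37°C. Reactions were quenched with TCA-acetonitrile, and the fraction converted to OC was measured by radioflow HPLC with fractionation. Rate was calculated as (pmol/ml substrate × fraction hydrolyzed)/(mg protein/ml × time), minus the no-protein background.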

[7] = Prodrug conversion in 42 days old female rat liver S9 fractions assessed as oseltamivir carboxylate generation rate assessed per mg of protein per min; type: ADME, subcellular, S9 fraction; method in brief: as §2
[8] = Prodrug conversion in human brain S9 fractions assessed as oseltamivir carboxylate generation rate assessed per mg of protein per min; type: ADME
Method in brief: (§3)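 S9 from brain or liver (rat S9 made by homogenizing tissue in ~4 ml Tris-sucrose buffer per g, supernatant after 9,000 × g at 10°C; pooled human brain and liver S9 also used), protein by bicinchoninic acid assay. Oseltamivir: triplicate, 10 μM 14C-oseltamivir final, 1.0 mg S9 protein, 100 mM Tris-HCl pH 7.4, 30 min at 37°C, quenched with TCA-acetonitrile.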

[9] = Prodrug conversion in human liver S9 fractions assessed as oseltamivir carboxylate generation rate assessed per mg of protein per min; type: ADME, subcellular, S9 fraction; method in brief: as §3
[10] = Prodrug conversion in commercial brain S9 fractions assessed as oseltamivir carboxylate generation rate assessed per mg of protein per min; type: ADME; method in brief: as §3
[11] = Prodrug conversion in 7 days old male rat brain S9 fractions assessed as conversion of oseltamivir to oseltamivir carboxylate; type: ADME, tissue-based; method in brief: as §3
[12] = Prodrug conversion in 7 days old female rat brain S9 fractions assessed as conversion of oseltamivir to oseltamivir carboxylate; type: ADME, tissue-based; method in brief: as §3
[13] = Prodrug conversion in 7 days old female rat liver S9 fractions assessed as conversion of oseltamivir to oseltamivir carboxylate; type: ADME, subcellular, S9 fraction; method in brief: as §3
[14] = Prodrug conversion in 42 days old male rat liver S9 fractions assessed as conversion of oseltamivir to oseltamivir carboxylate; type: ADME, subcellular, S9 fraction; method in brief: as §2
[15] = Prodrug conversion in 42 days old female rat liver S9 fractions assessed as conversion of oseltamivir to oseltamivir carboxylate; type: ADME, subcellular, S9 fraction; method in brief: as §2
[16] = Prodrug conversion in human brain S9 fractions assessed as conversion of oseltamivir to oseltamivir carboxylate; type: ADME; method in brief: as §3
[17] = Prodrug conversion in commercial brain S9 fractions assessed as conversion of oseltamivir to oseltamivir carboxylate; type: ADME; method in brief: as §3
[18] = Prodrug conversion in commercial liver S9 fractions assessed as conversion of oseltamivir to oseltamivir carboxylate; type: ADME, subcellular, Liver S9 fraction; method in brief: as §3
[19] = Prodrug conversion in 7 days old female rat liver S9 fractions assessed as paranitrophenol generation rate assessed per mg of protein per min; type: ADME, subcellular, S9 fraction
[20] = Prodrug conversion in 7 days old male rat liver S9 fractions assessed as paranitrophenol generation rate assessed per mg of protein per min; type: ADME, subcellular, S9 fraction
[21] = Prodrug conversion in 42 days old female rat brain S9 fractions assessed as paranitrophenol generation rate assessed per mg of protein per min; type: ADME, tissue-based; method in brief: as §1
[22] = Prodrug conversion in 42 days old male rat brain S9 fractions assessed as paranitrophenol generation rate assessed per mg of protein per min; type: ADME, tissue-based; method in brief: as §1
[23] = Clearance in Sprague-Dawley rat at 30 mg/kg, iv; type: ADME, organism-based; parameters: dose 30 mg/kg, route intravenous; conditions: in vivo
Method in brief: (§4)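 Nonfasted adult rats received 30 mg/kg in aqueous 0.9% NaCl (pH 4.0) by slow tail-vein injection over 20–30 s. Groups were sampled at 5 min and 0.25, 0.5, 1, 2, 4 and 8 h, with 4–5 rats per time point, under terminal isoflurane. Blood was taken by heart puncture and CSF from the cisterna magna. Brains were homogenized either unperfused or after transcardial saline perfusion. Samples were assayed by LC-MS/MS, and pooled composite data were analyzed noncompartmentally.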

[24] = AUC (0 to infinity) ratio in brain to plasma in non-perfused Sprague-Dawley rat at 30 mg/kg, iv; type: ADME, organism-based; parameters: dose 30 mg/kg, route intravenous; conditions: brain and plasma, read-out: Ratio AUC; method in brief: as §4
Plasma [25] = test: AUC (0 to infinity) in non-perfused Sprague-Dawley rat plasma at 30 mg/kg; conditions: in vivo, iv
Plasma [26] = test: Cmax in non-perfused Sprague-Dawley rat plasma assessed as active metabolite oseltamivir carboxylate level at 30 mg/kg, iv; type: ADME, organism-based; parameters: dose 30 mg/kg, route intravenous; conditions: in vivo; method in brief: as §4
Plasma [27] = test: Terminal half life in perfused Sprague-Dawley rat plasma assessed as active metabolite oseltamivir carboxylate level at 30 mg/kg, iv; type: ADME, organism-based; parameters: dose 30 mg/kg, route intravenous; conditions: in vivo
Method in brief: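 Nonfasted Sprague-Dawley rats given 30 mg/kg i.v. in 0.9% NaCl pH 4.0 by tail vein over 20–30 s. Terminal sampling under isoflurane at 5 min, 0.25, 0.5, 1, 2, 4 and 8 h (4–5 rats/time): plasma, CSF, and brain homogenate, with or without saline perfusion. LC-MS/MS. t1/2, Vss and ratios from noncompartmental analysis of pooled composite concentrations.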

[28] = Cmax in perfused Sprague-Dawley rat brain at 30 mg/kg, iv after 0.25 hrs; type: ADME, organism-based; parameters: dose 30 mg/kg, route intravenous; method in brief: as §4
[29] = Cmax ratio in brain to plasma in non-perfused Sprague-Dawley rat at 30 mg/kg, iv; type: ADME, organism-based; parameters: dose 30 mg/kg, route intravenous; conditions: brain and plasma; method in brief: as §4
[30] = AUC ratio in brain to plasma in perfused Sprague-Dawley rat at 30 mg/kg, iv; type: ADME, organism-based; parameters: dose 30 mg/kg, route intravenous; conditions: brain and plasma, read-out: Ratio AUC; method in brief: as §4
Plasma [31] = test: AUC (0 to 8 hrs) after iv dose in non-perfused Sprague-Dawley rat plasma assessed as active metabolite oseltamivir carboxylate level at 30 mg/kg; conditions: in vivo

ATP-dependent translocase ABCB1, sequence (P08183 whole entry): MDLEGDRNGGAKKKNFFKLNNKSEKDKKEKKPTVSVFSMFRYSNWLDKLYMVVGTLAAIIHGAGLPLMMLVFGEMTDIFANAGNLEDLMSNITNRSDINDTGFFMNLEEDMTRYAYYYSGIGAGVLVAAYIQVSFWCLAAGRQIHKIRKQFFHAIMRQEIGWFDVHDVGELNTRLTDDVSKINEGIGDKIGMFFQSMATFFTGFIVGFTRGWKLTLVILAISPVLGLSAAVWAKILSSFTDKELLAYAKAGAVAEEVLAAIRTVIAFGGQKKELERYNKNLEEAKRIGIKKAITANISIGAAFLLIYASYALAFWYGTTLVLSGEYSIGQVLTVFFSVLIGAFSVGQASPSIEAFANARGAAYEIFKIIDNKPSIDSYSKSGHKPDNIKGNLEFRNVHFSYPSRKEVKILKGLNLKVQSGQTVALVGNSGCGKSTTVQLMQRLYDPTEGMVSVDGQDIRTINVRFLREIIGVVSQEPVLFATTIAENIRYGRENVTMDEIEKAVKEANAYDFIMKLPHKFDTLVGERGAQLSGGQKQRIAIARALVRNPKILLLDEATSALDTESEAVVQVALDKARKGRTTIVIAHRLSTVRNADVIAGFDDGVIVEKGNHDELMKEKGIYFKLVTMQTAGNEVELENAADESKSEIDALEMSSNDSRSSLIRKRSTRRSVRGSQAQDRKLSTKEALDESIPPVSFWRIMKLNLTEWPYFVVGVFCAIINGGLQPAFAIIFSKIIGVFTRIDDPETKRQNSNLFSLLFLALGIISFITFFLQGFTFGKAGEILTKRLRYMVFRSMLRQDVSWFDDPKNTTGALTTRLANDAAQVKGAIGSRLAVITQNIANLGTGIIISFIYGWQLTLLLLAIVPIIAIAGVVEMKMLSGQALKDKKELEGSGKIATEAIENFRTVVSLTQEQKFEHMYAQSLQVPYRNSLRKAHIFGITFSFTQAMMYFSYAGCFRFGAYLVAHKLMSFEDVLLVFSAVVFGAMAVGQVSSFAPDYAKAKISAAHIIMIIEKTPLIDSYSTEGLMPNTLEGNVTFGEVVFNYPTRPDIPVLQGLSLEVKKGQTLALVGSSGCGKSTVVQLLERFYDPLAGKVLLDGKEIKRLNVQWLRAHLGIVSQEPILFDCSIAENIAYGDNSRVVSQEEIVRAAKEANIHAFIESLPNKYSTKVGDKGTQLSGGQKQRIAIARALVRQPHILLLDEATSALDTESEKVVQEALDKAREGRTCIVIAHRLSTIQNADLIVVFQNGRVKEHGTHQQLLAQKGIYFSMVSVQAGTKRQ

IC50 [1]: 1300 µM | Activity [2]: 1001 nmol | Activity [3]: Not Active | Activity [4]: 574 nmol | Activity [5]: 482 nmol | Activity [6]: 0.6 pmol/min/mg | Activity [7]: 1.37 pmol/s | Activity [8]: 0.39 pmol/s | Activity ([8]; BLD = below limit of detection): BLD | Activity [9]: 119 pmol/s | Activity [10]: 0.32 pmol/min/mg | Activity [11]: < 0.06% | Activity [12]: < 0.06% | Activity [13]: 0.1% | Activity [14]: 0.63% | Activity [15]: 0.41% | Activity [16]: 0.12% | Activity ([16]; BLD = below limit of detection): BLD | Activity [17]: 0.1% | Activity [18]: 3.79% | Activity [19]: 538 nmol | Activity [20]: 467 nmol | Activity [21]: 70 nmol | Activity [22]: 112 nmol | clearance [23]: 93.9 mL/min/kg | Kp [24]: 0.24 | AUC (Plasma [25]): 5330
SMILES: CCOC(=O)C1=C[C@@H](OC(CC)CC)[C@H](NC(C)=O)[C@@H](N)C1 [OSELTAMIVIR]

Cmax (Plasma [26]): 6880 ng/mL | beta t1/2 (Plasma [27]): 1.71 h | Cmax [28]: 75.5 ng/g | Kp [29]: 0.02 | Kp [30]: < 0.004 | AUC (Plasma [31]): 13600
SMILES: CCC(CC)O[C@@H]1C=C(C(=O)O)C[C@H](N)[C@H]1NC(C)=O [OSELTAMIVIR CARBOXYLATE]
